Data taken from ChEMBL document CHEMBL1134409, “Design, synthesis, and discovery of a novel CCR1 antagonist” (J Med Chem, 2001).

Key:
[1] = target: T1, C-C chemokine receptor type 1 (Homo sapiens, UniProt P32246); assay: Inhibitory activity against [125I]-MIP-1 alpha binding to human CCR1 receptors.
T1 sequence (P32246 whole entry): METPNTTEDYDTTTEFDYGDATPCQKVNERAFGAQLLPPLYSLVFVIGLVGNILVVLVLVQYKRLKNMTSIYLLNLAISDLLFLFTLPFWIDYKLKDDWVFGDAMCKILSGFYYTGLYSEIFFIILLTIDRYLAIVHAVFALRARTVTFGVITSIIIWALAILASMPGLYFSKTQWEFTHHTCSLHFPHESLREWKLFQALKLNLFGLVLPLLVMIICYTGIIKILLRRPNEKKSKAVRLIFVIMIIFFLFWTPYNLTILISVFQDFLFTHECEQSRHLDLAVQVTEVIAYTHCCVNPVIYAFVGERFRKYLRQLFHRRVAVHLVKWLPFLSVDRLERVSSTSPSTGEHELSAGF
How it was run: (§1)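 Whole-cell binding. CHO cells transfected with the CCR receptor were detached with PBS(-) containing 2 mM EDTA and resuspended in Krebs-Ringer phosphate buffer with 0.1% BSA and 0.1% glucose. 1 × 10^5 cells were incubated with 50 pM 125I-chemokine plus antagonist for 1 h at 37 °C to reach equilibrium. Nonspecific binding was taken with 100 nM unlabeled chemokine. Ice-cold buffer was then added.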

[2] = target: T2, C-C chemokine receptor type 1 (Mus musculus, UniProt P51675); assay: Inhibitory activity against [125I]-MIP-1 alpha binding to mouse CCR1 receptors.; how it was run: as §1
T2 sequence (P51675 whole entry): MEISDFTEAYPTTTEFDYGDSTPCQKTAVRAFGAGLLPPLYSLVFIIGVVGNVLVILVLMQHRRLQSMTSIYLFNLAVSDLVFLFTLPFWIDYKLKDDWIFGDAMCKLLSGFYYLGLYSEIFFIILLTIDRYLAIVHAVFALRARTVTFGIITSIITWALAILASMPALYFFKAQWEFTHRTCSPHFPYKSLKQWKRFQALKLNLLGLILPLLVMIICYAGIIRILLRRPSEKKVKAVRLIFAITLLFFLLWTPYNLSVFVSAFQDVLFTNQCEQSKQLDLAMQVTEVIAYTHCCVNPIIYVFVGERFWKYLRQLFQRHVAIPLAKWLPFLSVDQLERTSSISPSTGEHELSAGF

[3] = target: T3, C-C chemokine receptor type 3 (Homo sapiens, UniProt P51677); assay: Inhibitory activity against I-Eotaxin binding to human CCR3 receptors
T3 sequence (P51677 whole entry): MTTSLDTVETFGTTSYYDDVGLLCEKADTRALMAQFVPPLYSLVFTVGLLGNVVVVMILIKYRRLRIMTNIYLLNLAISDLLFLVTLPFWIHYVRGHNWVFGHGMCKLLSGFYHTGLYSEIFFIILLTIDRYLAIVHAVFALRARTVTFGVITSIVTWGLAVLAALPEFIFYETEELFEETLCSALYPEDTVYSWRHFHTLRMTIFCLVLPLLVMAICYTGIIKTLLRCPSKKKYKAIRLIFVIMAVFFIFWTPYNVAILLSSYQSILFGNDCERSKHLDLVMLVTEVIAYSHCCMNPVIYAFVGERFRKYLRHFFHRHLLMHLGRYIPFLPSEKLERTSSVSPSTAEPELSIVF
How it was run: (§2)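 CCR-transfected CHO cells, detached with PBS(-)/2 mM EDTA, in Krebs-Ringer phosphate buffer with 0.1% BSA and 0.1% glucose. 1×10^5 cells incubated with 50 pM 125I-chemokine plus antagonist, 1 h at 37 °C to equilibrium. Nonspecific binding measured with 100 nM unlabeled chemokine. Reaction stopped with ice-cold binding buffer.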

[4] = target: T3, C-C chemokine receptor type 3; assay: Inhibitory activity against I-Eotaxin induced [Ca2+] response in human CCR3 receptor; format: functional
How it was run: (§3)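 Calcium flux in U937 cells transfected with CCR receptors, loaded with 1 µM Fura-2 AM for 30 min at 37 °C, washed twice and resuspended at 1×10^6 cells/mL in Krebs-Henseleit-Hepes buffer with 0.1% BSA. Stirred cuvette fluorescence read at 37 °C, excitation 340 and 380 nm, emission 510 nm, after chemokine stimulation.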

[5] = target: C-C chemokine receptor type 5 (Homo sapiens, UniProt P51681); assay: Inhibition of RANTES binding to C-C chemokine receptor type 5
How it was run: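 CCR5 binding was done on membranes, following the kit manufacturer's instructions.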

[6] = target: T4, Probable C-C chemokine receptor type 3 (Mus musculus, UniProt P51678); assay: Inhibitory activity against I-Eotaxin induced [Ca2+] response in mouse CCR3 receptor; format: functional
T4 sequence (P51678 whole entry): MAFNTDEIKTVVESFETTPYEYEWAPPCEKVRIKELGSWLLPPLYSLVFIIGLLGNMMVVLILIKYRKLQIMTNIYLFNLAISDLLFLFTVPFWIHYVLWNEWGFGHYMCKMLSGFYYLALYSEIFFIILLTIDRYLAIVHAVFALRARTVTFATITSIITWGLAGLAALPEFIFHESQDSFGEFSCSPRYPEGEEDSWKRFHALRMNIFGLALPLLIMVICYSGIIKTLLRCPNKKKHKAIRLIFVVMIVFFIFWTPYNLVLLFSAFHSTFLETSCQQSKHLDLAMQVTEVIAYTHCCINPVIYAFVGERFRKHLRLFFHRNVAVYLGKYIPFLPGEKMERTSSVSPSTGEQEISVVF
How it was run: (§4)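 U937 cells transfected with the CCR receptor were loaded with 1 µM Fura-2 AM for 30 min at 37 °C and washed twice. They were resuspended at 1 × 10^6 cells/mL in Krebs-Henseleit-HEPES with 0.1% BSA. The stirred cuvette suspension was read at 37 °C for chemokine-induced fluorescence change, with excitation at 340 and 380 nm and emission at 510 nm.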

[7] = target: T1, C-C chemokine receptor type 1; assay: Inhibitory activity against MIP-1 alpha- induced [Ca2+] response in U937 cells expressing human CCR1 receptor; format: functional, cell-based, U-937; how it was run: as §4
[8] = target: T5, C-C chemokine receptor type 4 (Homo sapiens, UniProt P51679); assay: Inhibitory activity against […] induced increase in intracellular [Ca2+] in KU812 cells expressing human CCR4 receptor; format: functional, cell-based
T5 sequence (P51679 whole entry): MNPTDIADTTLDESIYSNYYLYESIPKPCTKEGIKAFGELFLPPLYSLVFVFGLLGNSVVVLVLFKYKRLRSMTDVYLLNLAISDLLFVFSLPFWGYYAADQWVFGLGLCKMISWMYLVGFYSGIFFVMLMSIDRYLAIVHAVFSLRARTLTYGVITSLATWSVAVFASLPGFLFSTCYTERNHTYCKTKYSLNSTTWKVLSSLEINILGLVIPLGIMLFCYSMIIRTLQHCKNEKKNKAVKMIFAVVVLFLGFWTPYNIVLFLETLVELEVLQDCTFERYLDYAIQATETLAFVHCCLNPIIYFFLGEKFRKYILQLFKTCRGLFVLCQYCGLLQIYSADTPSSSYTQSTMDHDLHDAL
How it was run: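 Calcium rise evoked by TARC in KU812 cells.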

[9] = Inhibitory activity of Fractalkine-induced increase in [Ca2+] Conc. in HEL cells at human CX3CR1 receptor; format: functional, cell-based
How it was run: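 Calcium rise evoked by fractalkine in HEL cells.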

[10] = target: T4, Probable C-C chemokine receptor type 3; assay: Inhibitory activity against I-Eotaxin alpha binding to mouse CCR3 receptors; how it was run: as §1
[11] = target: C-C chemokine receptor type 2 (Homo sapiens, UniProt P41597); assay: Inhibitory activity in human CCR2b receptor
[12] = target: T2, C-C chemokine receptor type 1; assay: inhibitory activity against MIP-1 alpha- induced [Ca2+] response in U937 cells expressing mouse CCR1 receptor; format: functional, cell-based, U-937; how it was run: as §3
[13] = Inhibitory activity of I-interleukin-8-binding to human neutrophil at human CXCR1,2 receptor
How it was run: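 125I-interleukin-8 binding to human neutrophil membranes.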

[14] = target: T2, C-C chemokine receptor type 1; assay: Inhibitory activity against 125 I -MIP-1 alpha binding to mouse CCR1 receptors; how it was run: as §2

Sequence of C-C chemokine receptor type 5 (P51681 whole entry): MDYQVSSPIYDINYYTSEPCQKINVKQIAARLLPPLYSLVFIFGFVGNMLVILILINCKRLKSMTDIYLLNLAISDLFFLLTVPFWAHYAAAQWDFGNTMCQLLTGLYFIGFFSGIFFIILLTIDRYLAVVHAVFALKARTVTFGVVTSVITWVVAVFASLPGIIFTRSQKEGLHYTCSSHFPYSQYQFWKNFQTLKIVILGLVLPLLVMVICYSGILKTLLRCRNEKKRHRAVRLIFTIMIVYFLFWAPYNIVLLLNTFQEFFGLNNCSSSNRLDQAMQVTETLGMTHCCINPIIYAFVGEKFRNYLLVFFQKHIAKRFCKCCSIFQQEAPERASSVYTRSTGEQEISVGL
Sequence of C-C chemokine receptor type 2 (P41597 whole entry): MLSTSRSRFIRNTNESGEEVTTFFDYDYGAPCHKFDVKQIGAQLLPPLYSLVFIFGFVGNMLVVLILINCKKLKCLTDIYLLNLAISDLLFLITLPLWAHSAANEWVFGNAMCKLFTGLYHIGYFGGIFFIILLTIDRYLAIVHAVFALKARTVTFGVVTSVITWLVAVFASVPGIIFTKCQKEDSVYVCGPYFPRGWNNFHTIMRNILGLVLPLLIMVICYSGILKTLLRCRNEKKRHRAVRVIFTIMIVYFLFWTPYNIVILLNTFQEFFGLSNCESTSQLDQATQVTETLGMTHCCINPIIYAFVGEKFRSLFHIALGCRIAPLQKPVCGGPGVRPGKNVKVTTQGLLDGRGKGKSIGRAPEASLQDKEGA

Structure (SMILES): O=C(NC1CCN(CC2CCCCCCC2)CC1)C1c2cc(Cl)ccc2Oc2ccc(Cl)cc21
- IC50 [1]: > 10000 nM
- IC50 [2]: > 10000 nM

Structure (SMILES): CC[N+]1(CC2CCCCCCC2)CCC(NC(=O)C2c3cc(Br)ccc3Oc3ccc(Br)cc32)CC1 (stereo not drawn)
- IC50 [1]: 3.3 nM
- IC50 [2]: 140 nM

Structure (SMILES): O=C(NC1CCN(C/C2=C/CCCCCC2)CC1)C1c2cc(Br)ccc2Oc2ccc(Br)cc21
- IC50 [1]: 150 nM
- IC50 [2]: 2500 nM

Structure (SMILES): O=C(NC1CC[N+](Cc2ccccc2)(CC2CCCCCCC2)CC1)C1c2ccccc2Oc2ccccc21 (stereo not drawn)
- IC50 [1]: 370 nM
- IC50 [2]: 1300 nM

Structure (SMILES): CCC[N+]1(CC2CCCCCCC2)CCC(NC(=O)C2c3ccccc3Oc3ccccc32)CC1 (stereo not drawn)
- IC50 [1]: 3.6 nM
- IC50 [2]: 270 nM

Structure (SMILES): O=C(NC1CCN(C/C2=C/CCCCCC2)CC1)C1c2cc(Cl)ccc2Oc2ccc(Cl)cc21
- IC50 [1]: 240 nM
- IC50 [2]: 1900 nM

Structure (SMILES): C[N+]1(CC2CCCCCCC2)CCC(NC(=O)C(c2ccccc2)c2ccccc2)CC1 (stereo not drawn)
- IC50 [1]: 800 nM
- IC50 [2]: > 10000 nM

Structure (SMILES): C[N+]1(CC2CCCCCCC2)CCC(NC(=O)C2c3cc(Cl)ccc3Oc3ccc(Cl)cc32)CC1 (stereo not drawn)
- IC50 [1]: 17 nM
- IC50 [2]: 710 nM

Structure (SMILES): O=C(NC1CCN(CC2CCCCC2)CC1)C1c2ccccc2Oc2ccccc21
- IC50 [1]: 200 nM
- IC50 [2]: > 10000 nM

Structure (SMILES): C[N+]1(CC2CCCCCCC2)CCC(NC(=O)C2c3ccccc3Oc3ccccc32)CC1 (stereo not drawn)
- IC50 [1]: 14 nM
- IC50 [2]: 2100 nM

Structure (SMILES): CCCCCCN1CCC(NC(=O)C2c3ccccc3Oc3ccccc32)CC1
- IC50 [1]: 510 nM
- IC50 [2]: > 10000 nM

Structure (SMILES): CC[N+]1(C/C2=C/CCCCCC2)CCC(NC(=O)C2c3ccccc3Oc3ccccc32)CC1 (stereo not drawn)
- IC50 [1]: 2 nM
- IC50 [2]: 63 nM

Structure (SMILES): CCC[N+]1(CC2CCCCCCC2)CCC(NC(=O)C2c3cc(Br)ccc3Oc3ccc(Br)cc32)CC1 (stereo not drawn)
- IC50 [1]: 3.1 nM
- IC50 [2]: 140 nM

Structure (SMILES): C[N+]1(CC2CCCCCCC2)CCC(NC(=O)C(O)(c2ccccc2)c2ccccc2)CC1 (stereo not drawn)
- IC50 [1]: 2100 nM
- IC50 [2]: > 10000 nM

Structure (SMILES): CC[N+]1(C/C2=C/CCCCCC2)CCC(NC(=O)C2c3cc(Cl)ccc3Oc3ccc(Cl)cc32)CC1 (stereo in doubt; 2q)
- IC50 [1]: 1.2 nM
- IC50 [2]: 12 nM

Structure (SMILES): CC[N+]1(C/C2=C/CCCCCC2)CCC(NC(=O)C2c3cc(Cl)ccc3Oc3ccc(Cl)cc32)CC1 (stereo in doubt; 2q-1)
- IC50 [3]: 0.58 nM
- IC50 [4]: 6.1 nM
- IC50 [5]: > 1000 nM
- IC50 [6]: 360 nM
- IC50 [7]: 0.73 nM
- IC50 [8]: > 10000 nM
- IC50 [9]: > 10000 nM
- IC50 [10]: 460 nM
- IC50 [11]: > 1000 nM
- IC50 [12]: 21 nM
- IC50 [13]: > 1000 nM
- IC50 [14]: 5.8 nM
- IC50 [1]: 0.9 nM
- IC50 [2]: 5.8 nM

Structure (SMILES): CC[N+]1(C/C2=C/CCCCCC2)CCC(NC(=O)C2c3cc(Cl)ccc3Oc3ccc(Cl)cc32)CC1 (stereo in doubt; 2q-2)
- IC50 [1]: 47 nM
- IC50 [2]: 740 nM

Structure (SMILES): N#CC(CCCN1CCC(O)(c2ccc(Cl)cc2)CC1)(c1ccccc1)c1ccccc1 [BERLEX COMPOUND]
- IC50 [1]: 48 nM
- IC50 [2]: 5000 nM
